# Screens: PubChem BioAssay, several laboratories
# The list is not random: actives were taken first. Their share in the collection is about 2.6%.
# Runt-CBFb FRET = inhibitors of RUNX1 Runt–CBFb binding, primary screen, biochemical, FRET, Cerulean-Runt, Venus-CBFb, uHTS | 0.46% of 220,000 active | Runt-related transcription factor 1 (Homo sapiens) + Core-binding factor subunit beta … | inhibition, % at 20 µM | Cerulean-Runt/Venus-CBFb FRET ratio 530/480, 1 h;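 active = inhibition over about 50% at 20 µM in the single-dose screen, limit read from the data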;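 also: 0% = DMSO wells and 100% = excess unlabeled CBFb competitor control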
# Target sequence (Q01196 whole entry, looked up): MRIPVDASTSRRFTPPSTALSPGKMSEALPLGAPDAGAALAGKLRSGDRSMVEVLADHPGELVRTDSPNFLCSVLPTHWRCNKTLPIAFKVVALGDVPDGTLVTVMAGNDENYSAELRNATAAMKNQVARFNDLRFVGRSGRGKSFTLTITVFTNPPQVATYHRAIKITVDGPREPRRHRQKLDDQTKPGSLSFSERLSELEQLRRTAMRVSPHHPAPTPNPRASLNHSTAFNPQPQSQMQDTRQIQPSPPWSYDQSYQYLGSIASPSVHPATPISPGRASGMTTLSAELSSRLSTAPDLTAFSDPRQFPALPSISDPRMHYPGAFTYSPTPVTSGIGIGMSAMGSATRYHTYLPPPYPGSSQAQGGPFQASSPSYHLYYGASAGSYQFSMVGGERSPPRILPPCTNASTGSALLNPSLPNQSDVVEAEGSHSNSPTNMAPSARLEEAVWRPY
# Target sequence (Q13951 whole entry, looked up): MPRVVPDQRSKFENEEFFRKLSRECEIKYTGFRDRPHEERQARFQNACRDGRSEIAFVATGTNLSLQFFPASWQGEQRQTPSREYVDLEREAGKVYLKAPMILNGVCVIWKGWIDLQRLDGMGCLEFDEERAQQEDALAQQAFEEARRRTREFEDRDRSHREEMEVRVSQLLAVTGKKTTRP
#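 Reagent – Venus-CBFb binding partner, 100 nM · Assay system – Cerulean-tagged RUNX1 Runt domain (FRET donor) fusion protein · Input – 100 nM per protein · Incubation – two 1 h room-temperature incubations shielded from light · Measured by – FRET fluorescence · Medium – Tris buffer pH 7.5 with salts and BSA · Benchmarks – unlabeled CBFb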
# Runt-SMMHC FRET = inhibitors of RUNX1 Runt–CBFb-SMMHC binding, primary screen, biochemical, FRET, Cerulean-Runt, Venus-CBFb-SMMHC, uHTS | Cerulean-Runt/Venus-CBFb-SMMHC FRET ratio 530/480, 1 h | inhibition, % at 20 µM | 0.74% of 220,000 active;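 active = mean inhibition across duplicate retests at 20 µM reaching about 50%, limit read from the data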;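 also: 0% = DMSO wells and 100% = wells with excess untagged CBFb-SMMHC; inhibitors lower the FRET ratio by blocking Runt binding to CBFb-SMMHC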
# VIM-2 inhibitor = VIM-2 metallo-beta-lactamase inhibitors, primary screen, biochemical, epi-absorbance readout, Pseudomonas aeruginosa enzyme. purified VIM-2, nitrocefin hydrolysis, epi-absorbance fluorescence. inhibition, % at 5.6 µM. 0.89% of 290,000 active;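 active = inhibition above the mean of all tested compounds plus 3 SD, cutoff set per screening run, cut at about 7.5% in these data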;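 also: red hydrolysis product quenches plate fluorescence so inhibitors raise well fluorescence; 0% = enzyme with DMSO and 100% = DMSO without enzyme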
# IMP-1 inh = IMP-1 metallo-beta-lactamase inhibitors, primary screen, biochemical, epi-absorbance readout, Pseudomonas aeruginosa enzyme | AID 1556, 2009 | metallo-beta-lactamase IMP-1 (Pseudomonas aeruginosa) | 0.45% of 290,000 active | purified IMP-1, nitrocefin hydrolysis, epi-absorbance fluorescence | inhibition, % at 5.6 µM;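 active = inhibition above the mean plus 3 SD of all compounds in the same screening run, cut at about 4.5% in these data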;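 also: 0% = IMP-1 with DMSO and 100% = DMSO wells lacking enzyme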
#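 Test system: recombinant IMP-1 enzyme, purified / Medium: HEPES buffer pH 7.1 with ZnSO4 and Brij 35 / Doses: single dose, 5.6 µM / Times: 25 °C, 15 min preincubation, 25 min reaction / Detection: Epi-absorbance via hydrolysed-nitrocefin quenching of white-plate fluorescence, 480/530 nm, EDTA stop / Evaluation: percent inhibition from optical density relative to buffer-blank wells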
# RanGTP-Impb inh = inhibitors of RanGTP-importin-beta interaction, primary screen, biochemical, FRET, CFP-Ran, YFP-importin-beta, homogeneous | cell-free CFP-Ran/YFP-importin-beta FRET ratio | 1.1% of 300,000 active | Ran GTPase (GTP-bound) - importin-beta complex | inhibition, % (no concentration beside the values);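 active = more than half of the replicate wells show a fall in the fluorescence ratio signal beyond about 16%, limit read from the data, passing the limit was not always enough; inconclusive = exactly half of the replicate wells pass the set limit; inactive = fewer than half of replicates pass the limit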;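 also: 0% = DMSO wells and 100% = Ran loaded with GDP instead of GTP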
# RUNX1 CBFb TR = inhibitors of RUNX1 Runt–CBFb binding, biochemical, TR-FRET; shares compounds with Runt-CBFb FRET; inhibition, % at 20 µM; TR-FRET RUNX1 Runt domain-CBFb binding; 20% of 480 active; AID 1502, 2009; in the data active = inhibition above about 40%
# * = called active by the depositor; ? = inconclusive; / = no result shown.
SMILES,Runt-CBFb FRET,Runt-SMMHC FRET,VIM-2 inhibitor,IMP-1 inh,RanGTP-Impb inh,RUNX1 CBFb TR
NNC(=O)c1ccc(S(=O)(=O)N2CCc3ccccc32)cc1,/,/,0.8,-1.1,3.9,/
NS(=O)(=O)c1ccc(NC(=S)N2CCN(c3cccc(Cl)c3)CC2)cc1,52.4*,35.8,-2.2,-4.3,-1.4,57.7*
O=C(CN(C(=O)c1csnn1)c1ccc(Cl)cc1)NCc1ccc2c(c1)OCO2,/,/,-3.3,-3.7,1.5,/
COc1cc(OC)cc(C(=O)NN(CCC#N)C2=NS(=O)(=O)c3ccccc32)c1,/,/,-1.4,-4.0,1.0,/
Cc1cccc2cc(C#N)c(NCc3ccccc3)nc12,20.7,46.9,-3.2,-3.2,?,/
CCCCn1c(-c2ccc(OC)cc2)nc2c(=O)n(C)c(=O)[nH]c21,/,/,-0.2,-1.9,1.8,/
N#C/C(=C\c1cn(CC(=O)O)c2ccccc12)C(=O)NCc1ccccc1,/,/,0.9,-1.4,4.6,/
COc1ccc(C2CC(=O)N3CN(c4ccccc4F)CSC3=C2C#N)cc1OC (stereo not given),51.8*,87.4*,-2.3,-0.7,-157.6,17.1
Cc1cccc(C(=O)NCCCn2ccnc2)c1C,/,/,-3.4,-2.8,0.9,/
COCCNC(=O)c1c(N)n(-c2cccc(C)c2)c2nc3ccccc3nc12,60.4*,78.8*,1.4,-0.1,97.4*,24.7
CC1(C)CC(NC(=O)COc2ccccc2Cl)CC(C)(C)N1,-1.2,1.7,-3.9,-4.9,-3.1,/
Cc1ccc(CNC(=O)c2cc3c(=O)n4cccc(C)c4nc3n(CC3CCCO3)c2=N)cc1 (stereo not given),16.7,41.7,/,/,/,/
CCOc1cc(-c2nc3ccccc3s2)ccc1O,54.9*,116.7*,-1.2,-2.3,2.9,38.2
CCOc1ccccc1NC(=O)C(OC(=O)c1cc(C)oc1C)c1ccccc1 (stereo not given),54.0*,3.2,0.4,-0.9,-4.7,-13.3
CCC(=O)/C=C1/Sc2ccccc2N1CC,54.7*,43.8,1.5,-0.9,1.2,12.5
Nc1c2c(nc3ccccc13)CCCC2,0.2,0.8,-0.4,-0.9,4.2,/
Clc1ccc(CSc2ccc(-c3ccco3)nn2)cc1,56.5*,56.3,-1.4,-2.7,1.3,52.2*
O=C1CCN(S(=O)(=O)c2ccc(Cl)cc2)N1,-1.4,3.1,5.4,-1.9,-2.8,/
CC(C)C(C)(C#N)NC(=O)CSc1nnc(-c2ccncc2)n1Cc1ccccc1 (stereo not given),56.4*,32.5,-3.0,-4.0,1.3,2.5
O=C(O)c1cccc(N=C2NC(=O)C(CO)(CO)S2)c1,/,/,-0.8,-2.2,2.9,/
O=C(CN1C(=O)/C(=C/c2ccccc2)SC1=S)NC1CCS(=O)(=O)C1 (stereo not given),/,/,-0.8,-2.1,1.2,/
CC(C)(C)OC(=O)N1CCC(C(=O)N2CCOCC2)CC1,84.3*,0.3,1.2,2.4,1.2,-49.9
Cc1nc(N=C(N)N)nc2ccccc12,-1.8,0.3,0.2,-0.9,3.9,/
Cc1nc2ccccn2c1-c1ccnc(=S)[nH]1,59.8*,39.8,-0.8,-1.5,0.6,19.5
COCCOC(=O)C(C#N)c1nc2ccccc2nc1N1CCN(Cc2ccccc2)CC1 (stereo not given),53.4*,96.9*,-0.3,0.4,5.5,0.8
SMILES,Runt-CBFb FRET,Runt-SMMHC FRET,VIM-2 inhibitor,IMP-1 inh,RanGTP-Impb inh,RUNX1 CBFb TR
C=CCOC(=O)C(C#N)c1nc2ccccc2nc1N1CCN(c2ccccc2OC)CC1 (stereo not given),0.5,-1.8,-5.9,-4.0,-2.0,/
Fc1cccc(C[n+]2csc3ccccc32)c1,55.6*,70.5,-5.2,-3.4,5.2,-9.6
S=c1nccc(-c2ccc(Cl)cc2)[nH]1,55.7*,12.1,-1.9,-0.5,-2.2,41.2*
Cc1cc(N2CCN(C(=O)c3ccco3)CC2)n2nc(-c3cccc(F)c3)cc2n1,2.8,7.9,-0.5,-1.6,?,/
CS(=O)(=O)c1ccc(NC(=O)CCN2C(=O)C3CC=CCC3C2=O)cc1 (stereo not given),/,/,/,/,2.3,/
COc1cc(C(=O)NCc2nnc(SCC(=O)Nc3nc4ccccc4s3)o2)cc(OC)c1OC,53.4*,48.4,-5.8,-5.6,4.9,-1.9
Cc1ccc(C(=O)Nn2cnnc2)cc1Cl,/,/,2.8,0.3,5.7,/
Cc1ccc(CSc2ccc(-c3ccco3)nn2)cc1,55.9*,51.3,-4.8,-3.0,-0.4,35.5
CCOC(=O)C1=C(C)N(c2ccc(OC)cc2)C(=O)/C1=C\c1ccc(O)c(OCC)c1,65.2*,-4.1,-1.8,-1.8,-12.2,32.2
CCCCCCC(C)n1[nH]c(=O)cc1N (stereo not given),0.6,1.8,-3.4,-3.5,1.9,/
CN1C(=O)c2cccc3c(S(=O)(=O)NCCc4ccccc4)ccc1c23,/,/,-0.8,-1.7,8.2,/
CC(C)(C)NC(=O)c1cc(-c2ccc3c(c2)OCO3)nc2ccccc12,/,/,-1.9,-4.1,-1.2,/
O=S(=O)(Nc1ccc(-c2nc3cccnc3s2)cc1)c1ccc(Cl)s1,67.7*,/,-1.3,-1.9,?,29.6
Cc1cc(Cl)ccc1OC(C)C(=O)Nc1ccc(C(=O)Nc2ccccc2C(=O)O)cc1 (stereo not given),/,/,1.0,0.6,4.5,/
S=c1[nH]nc(-c2cc3c(s2)-c2ccccc2CC3)o1,56.9*,70.2*,-4.7,-4.8,17.3*,16.6
O=C1CCCC2=C1C(c1ccc(O)c(O)c1)c1c(ccc3ncccc13)N2 (stereo not given),51.1*,40.7,-0.3,-2.2,5.5,44.1*
O=C1c2ccccc2S(=O)(=O)N1CC1CC(c2ccccc2Cl)=NO1 (stereo not given),-2.1,-0.6,-1.6,-1.3,2.4,/
COc1ccc(C(=O)NCc2nnc(SCC(=O)Nc3nc4ccccc4s3)o2)cc1,56.7*,-3.3,-4.9,-3.4,0.9,-23.4
CC(=O)N1CCc2c(sc(NC(=O)C3CCCN3S(=O)(=O)c3cccs3)c2C(N)=O)C1 (stereo not given),/,/,/,/,-5.6,/
C=CCOC(=O)C1=C(C)N=c2s/c(=C3\C(=O)N(CC(=O)O)c4ccccc43)c(=O)n2C1c1ccc(OC)cc1 (stereo not given),53.0*,-35.1,-2.3,-4.5,-4.4,29.3
S=c1nc(-c2cc(Cl)ccc2Cl)[nH][nH]1,56.9*,40.1,0.0,-1.8,-1.7,-18.8
COc1ccc(CCn2c(=N)c(C(=O)N3CCN(C)CC3)cc3c(=O)n4ccccc4nc32)cc1,64.8*,124.0*,4.9,-4.7,6.1,30.4
Cc1nnc(Sc2cc(NCCO)c([N+](=O)[O-])c3nonc23)s1,52.2*,31.3,1.0,-3.7,-0.6,26.9
